Screening results: PubChem BioAssay, several laboratories
Rows were chosen to be rich in hits. Some 2.4% of all compounds tested hit in one or more screens of this group.
aDG glyco act = increases alpha dystroglycan glycosylation; AID 624168; 0.22% of 360,000 active; activation, % at 10 µM; Pro5-aDG cells, alpha-DG glycosylation AlphaScreen (IIH6); 0% Pro5, 100% B10-LARGE cell signal;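 active = activation of at least 8% versus controls, or a plate z-score of at least 8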;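 also: Pro5 are CHO cells carrying HIG-tagged alpha-DG that lacks glycosylation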
MC4R ag barr = agonists of human melanocortin 4 receptor (MC4R) beta-arrestin | 0.98% of 360,000 active | U2OS MC4R beta-arrestin complementation, luminescence; percent of melanotan II response, DMSO zero | AID 540308 | activation, % at 8.9 µM;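 active = activation above a per-plate cutoff, the mean activation of sample wells on that plate plus 3 SD, cut at about 8% in these data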
TAG inh = triacylglycerol accumulation inhibition. inhibition, % at 12.5 µM. 0.66% of 230,000 active. AID 651582. H9c2 cells, Nile Red lipid (TAG) fluorescence; cells loaded with 200 µM oleic acid;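 active = pattern-corrected inhibition of lipid staining of at least 50% with the nuclear-stain viability signal not falling by more than 50%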;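 also: 0% = DMSO wells and 100% = triacsin C control wells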
NTR1 agonist = activates human neurotensin receptor 1; P30989; NTR1-U2OS beta-arrestin-GFP spot imaging, agonist mode; activation, % at 20 µM; 0.17% of 330,000 active; AID 493036;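 active = activation at or above 40% of the spot to cytoplasm intensity ratio, with at least 20 cells analyzed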;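 also: 0% = DMSO without peptide and 100% = 100 nM NTR1 peptide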
TbMetRS inhib = blocks T. brucei methionyl-tRNA synthetase activity; purified T. brucei MetRS, ATP depletion, Kinase-Glo luminescence; inhibition, % at 11.9 µM; 0.4% of 360,000 active;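 active = inhibition above a per-plate cutoff of the control wells' mean inhibition plus 3 SD, cut at about 5.5% in these data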;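 also: 0% = DMSO wells median and 100% = median of wells with control inhibitor compound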
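Material: parasite MetRS enzyme / Replication: singlicate, one well per compound / Signal: luminescence of leftover ATP / Schedule: 2 h aminoacylation at 25 °C after 15 min preincubation / Medium: HEPES-MgCl2-KCl buffer plus DTT, spermine, BSA, pyrophosphatase / Doses: 11.9 µM single point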
MC4R antag cAMP = human MC4R antagonism in cAMP assay; MC4R-expressing cells, MTII-stimulated cAMP, LANCE TR-FRET; inhibition, % at 6.5 µM; 0.48% of 360,000 active; AID 540295;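 active = inhibition above its plate's cutoff, the mean of tested wells on that plate plus 3 SD, cut at about 29% in these data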;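 also: 0% = Melanotan II alone and 100% = Melanotan II plus saturating MCL0020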
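Assay system: U2OS cells stably expressing human melanocortin 4 receptor (MC4R) / Dosing: 6.5 µM / Timing: compound 30 min, challenge 1 h, detection 1 h / Measured by: Eu-cAMP/anti-cAMP TR-FRET, emission 671 nm / Replicates: singlicate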
MC4R barr ag = human MC4R beta-arrestin agonism confirmation; shares compounds with MC4R ag barr; U2OS MC4R beta-arrestin recruitment, luminescence; scaled DMSO 0%, Melanotan II 100%; activation, % at 8.9 µM; 31% of 2,400 active;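 active = mean activation across replicates above the hit cutoff set in the earlier primary screen, cut at about 8% in these data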
MOR-DOR barr ag = activates mu-delta opioid heterodimer, MC4R agonist counter-screen; shares compounds with MC4R ag barr; U2OS PathHunter beta-arrestin, beta-gal luminescence; percent of deltorphin B response, DMSO zero; activation, % at 9.2 µM; 5.8% of 2,400 active;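 active = mean activation across replicates exceeds the hit threshold derived in the earlier primary screen, cut at about 18% in these data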;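 also: 100% = deltorphin B at 0.9 µM final and 0% = DMSO alone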
Target sequence (P35372 whole entry, looked up): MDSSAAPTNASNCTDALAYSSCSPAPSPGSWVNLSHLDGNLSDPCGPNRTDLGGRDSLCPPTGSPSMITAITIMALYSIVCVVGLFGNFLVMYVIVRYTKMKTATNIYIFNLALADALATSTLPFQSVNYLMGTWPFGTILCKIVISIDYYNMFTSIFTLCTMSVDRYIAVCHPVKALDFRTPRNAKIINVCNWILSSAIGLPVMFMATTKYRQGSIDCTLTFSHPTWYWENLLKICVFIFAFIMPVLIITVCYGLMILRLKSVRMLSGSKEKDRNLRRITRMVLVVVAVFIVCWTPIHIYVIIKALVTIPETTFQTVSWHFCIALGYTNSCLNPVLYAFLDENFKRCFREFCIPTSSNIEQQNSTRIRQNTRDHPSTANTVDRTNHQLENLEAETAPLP
Target sequence (P41143 whole entry, looked up): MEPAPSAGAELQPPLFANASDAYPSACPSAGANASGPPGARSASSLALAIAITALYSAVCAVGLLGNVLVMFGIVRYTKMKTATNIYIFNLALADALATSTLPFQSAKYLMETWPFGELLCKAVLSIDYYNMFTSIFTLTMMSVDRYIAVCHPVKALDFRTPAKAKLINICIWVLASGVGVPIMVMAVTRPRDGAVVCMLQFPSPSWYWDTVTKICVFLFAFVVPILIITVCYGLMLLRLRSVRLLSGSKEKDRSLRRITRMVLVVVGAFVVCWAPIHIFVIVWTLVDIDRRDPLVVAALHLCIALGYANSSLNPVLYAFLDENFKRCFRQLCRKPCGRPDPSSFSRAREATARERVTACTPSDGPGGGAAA
Numbers without * were called inactive.

Screening O=C(NC(c1ccc2c(c1)OCO2)c1ccccn1)C1CCN(CCOc2ccc(Cl)cc2Cl)CC1 (configuration not stated) returned aDG glyco act 0, MC4R ag barr 1, TAG inh 12, TbMetRS inhib 0 and MC4R antag cAMP 5.
Screening C#CCN1C(=O)S/C(=C\c2ccc(N3CCOCC3)cc2C)C1=O returned aDG glyco act 0, MC4R ag barr 11*, TAG inh -12, NTR1 agonist -1, TbMetRS inhib 0, MC4R antag cAMP 6, MC4R barr ag -3 and MOR-DOR barr ag 3.
Screening COc1cc(NC(=O)CCNS(=O)(=O)c2cc(Br)cnc2N)cc(OC)c1 returned aDG glyco act 0, MC4R ag barr -1, NTR1 agonist -2, TbMetRS inhib 0 and MC4R antag cAMP 10.
`O=C(CCCCCn1c(=S)[nH]c2ccc(N3CCOCC3)cc2c1=O)NCc1ccc(Cl)cc1` gave aDG glyco act 0, MC4R ag barr 10*, TAG inh 0, NTR1 agonist 13, TbMetRS inhib 0, MC4R antag cAMP 13, MC4R barr ag 2 and MOR-DOR barr ag 3.
`O=C(COc1ccccc1)Nc1nc2ccccc2[nH]1` gave aDG glyco act 0, MC4R ag barr 0, TAG inh -4, NTR1 agonist -3, TbMetRS inhib 1 and MC4R antag cAMP 11.
`CCCc1cnc(Nc2nc(C(N)Cc3ccc(C(F)(F)F)cc3)cs2)nc1` (configuration not stated) gave aDG glyco act 1, MC4R ag barr 15*, TAG inh 19, TbMetRS inhib 0, MC4R antag cAMP 27, MC4R barr ag 14* and MOR-DOR barr ag 6.
Screening CCCCNC(=O)c1nc(C2CCN(S(=O)(=O)c3ccc(Cl)cc3)CC2)oc1-c1ccccc1 returned aDG glyco act 1 and TbMetRS inhib 0.
`Cc1ccccc1OCCn1cc(/C=C(\C#N)C(=O)NCc2ccco2)c2ccccc21` gave aDG glyco act 0, MC4R ag barr 26*, NTR1 agonist 3, TbMetRS inhib -1, MC4R antag cAMP 4, MC4R barr ag 12* and MOR-DOR barr ag 6.
`Cc1ccc(NC(=O)c2cc(NC(=O)c3ccco3)ccc2N2CCCCC2)cc1` gave aDG glyco act 0, MC4R ag barr 18*, TAG inh -17, NTR1 agonist -1, TbMetRS inhib 0, MC4R antag cAMP 20, MC4R barr ag 6 and MOR-DOR barr ag 7.
Screening CCC(c1nnnn1-c1ccc2c(c1)OCCO2)N1CCN(c2cccc(C)c2C)CC1 (configuration not stated) returned aDG glyco act 0 and TbMetRS inhib -1.
For O=S1(=O)CC(N2CCC(Cc3ccccc3)CC2)CN1C1CCCCC1 (configuration not stated) the results were aDG glyco act 0 and TbMetRS inhib 0.
O=C(Nc1ccc(F)cc1)Nc1sccc1-c1nc2ccccc2s1 was read as aDG glyco act 0, MC4R ag barr 25*, TAG inh 19, NTR1 agonist 3, TbMetRS inhib 0, MC4R antag cAMP 3, MC4R barr ag 10* and MOR-DOR barr ag 3.
CCOC1=C2[C@H](c3ccccc3)N(S(=O)(=O)c3ccc(C)cc3)C(C(C)(C)C)[C@H]2C(C#N)(C#N)C(C#N)(C#N)C1 (some centres not stated) was read as aDG glyco act 0 and TbMetRS inhib 0.
Screening COc1ccc(Cl)cc1CC1(C)C(=O)Nc2ccc(S(=O)(=O)NC3CCCCC3)cc21 (configuration not stated) returned aDG glyco act 0, MC4R ag barr 0, TAG inh 33, TbMetRS inhib 0 and MC4R antag cAMP 15.
`Cc1cc(C(=O)Nc2sc3c(c2C#N)CCCCC3)cs1` gave aDG glyco act 0, MC4R ag barr 14*, NTR1 agonist 13, TbMetRS inhib -1, MC4R antag cAMP 9, MC4R barr ag -2 and MOR-DOR barr ag 3.
For CCN(CC)S(=O)(=O)c1cc(C(=O)Nc2ccncc2)ccc1Cl the results were aDG glyco act 2, MC4R ag barr 1, NTR1 agonist 1, TbMetRS inhib 0 and MC4R antag cAMP 1.
COc1ccc(CN2C(=O)c3ccccc3C2c2nnnn2-c2ccc3c(c2)OCCO3)cc1 (configuration not stated) was read as aDG glyco act 0 and TbMetRS inhib -2.
Screening Cc1ccc(-c2csc3nc4c5ccccc5c(NCCCN(C)C)nn4c(=O)c23)cc1 returned aDG glyco act 0, MC4R ag barr 13*, TAG inh 59*, NTR1 agonist 8, TbMetRS inhib -1, MC4R antag cAMP 0, MC4R barr ag 33* and MOR-DOR barr ag 9.
Cc1ccc(C(=O)Nc2ccc(C(=O)/C=C/c3cccs3)cc2)cc1 was read as aDG glyco act 0, MC4R ag barr 28*, TAG inh 19, NTR1 agonist 0, TbMetRS inhib -2, MC4R antag cAMP 9, MC4R barr ag 2 and MOR-DOR barr ag 6.
N#C/C(=C\c1cn(CCOc2ccccc2)c2ccccc12)C(=O)NCc1ccco1 was read as aDG glyco act 0, MC4R ag barr 21*, TAG inh 0, NTR1 agonist 10, TbMetRS inhib 0, MC4R antag cAMP 20, MC4R barr ag 35* and MOR-DOR barr ag 9.
Screening COc1ccccc1N1CCN(C(=O)c2cn(C)c3ccc(S(=O)(=O)N4CCOCC4)cc3c2=O)CC1 returned aDG glyco act 0, MC4R ag barr -2, NTR1 agonist 1, TbMetRS inhib 0 and MC4R antag cAMP 3.
CC(=O)Nc1cc(-c2ccoc2)cn2c(-c3ccccc3)cnc12 was read as aDG glyco act 0, MC4R ag barr 11*, TAG inh -4, TbMetRS inhib 0, MC4R antag cAMP 12, MC4R barr ag 15* and MOR-DOR barr ag 3.
O=C(NCC1CCCO1)c1ccccc1 (configuration not stated) was read as aDG glyco act 0, MC4R ag barr 0, TAG inh -6, NTR1 agonist -2, TbMetRS inhib 0 and MC4R antag cAMP 5.
